Laboratory results published in ChEMBL document CHEMBL2321721 (ACS Med Chem Lett, 2013).
Calls of active or inactive are those of the source. The rule behind the calls is not given here.

Legend:
[1] = Partition coefficient, log P of the compound; type: physicochemical; settings: octanol/water
[2] = target: T1, Ribosomal protein S6 kinase alpha-3 (Homo sapiens, UniProt P51812); test: Inhibition of recombinant RSK2 (unknown origin) expressed in baculovirus infected Sf9 cells assessed as decrease in substrate phosphorylation using GST-fusion protein containing ERalpha-Ser167 sequence-RLASTND as substrate by chemiluminescence analysis
T1 sequence (P51812 whole entry, the tested form may be a part): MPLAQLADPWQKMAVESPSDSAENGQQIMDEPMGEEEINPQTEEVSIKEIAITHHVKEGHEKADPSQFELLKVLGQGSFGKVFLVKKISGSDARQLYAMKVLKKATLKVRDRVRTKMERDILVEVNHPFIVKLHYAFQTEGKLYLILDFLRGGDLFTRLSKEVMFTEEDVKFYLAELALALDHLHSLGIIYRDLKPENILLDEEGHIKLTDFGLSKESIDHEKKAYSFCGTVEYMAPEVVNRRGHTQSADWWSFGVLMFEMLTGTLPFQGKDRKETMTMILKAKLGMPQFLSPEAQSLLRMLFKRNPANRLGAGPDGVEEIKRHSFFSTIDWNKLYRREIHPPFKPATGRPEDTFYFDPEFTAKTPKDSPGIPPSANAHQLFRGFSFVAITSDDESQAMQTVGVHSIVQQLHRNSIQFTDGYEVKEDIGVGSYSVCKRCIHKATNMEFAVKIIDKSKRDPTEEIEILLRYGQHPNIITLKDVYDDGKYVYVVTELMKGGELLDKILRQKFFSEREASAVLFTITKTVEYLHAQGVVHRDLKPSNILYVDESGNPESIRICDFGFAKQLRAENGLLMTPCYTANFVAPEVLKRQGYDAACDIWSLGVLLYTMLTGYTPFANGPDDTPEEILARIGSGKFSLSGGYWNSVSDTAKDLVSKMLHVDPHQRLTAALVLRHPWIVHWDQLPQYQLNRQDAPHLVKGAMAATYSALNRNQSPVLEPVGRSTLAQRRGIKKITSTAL

[3] = Half life in CD1 mouse at 1 mg/kg, iv; type: ADME, organism-based; design: dose 1 mg/kg, route intravenous; settings: in vivo
Summary of the method: (§1)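 Male CD-1 mice given a single dose, 1 mg/kg iv or 2.5 mg/kg ip, in 1:1:15 Cremophor:EtOH:phosphate-buffered saline carrier. Plasma concentrations measured. AUC extrapolated to infinity and normalized to dose in mg/kg. C0 is maximum plasma concentration extrapolated to t = 0. Cmax is the observed maximum plasma concentration.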

[4] = target: T1, Ribosomal protein S6 kinase alpha-3; settings: MCF7, 100 uM
Plasma = test: Cmax in CD1 mouse plasma at 2.5 mg/kg, ip; type: ADME, organism-based; design: dose 2.5 mg/kg, route intraperitoneal; settings: in vivo; summary of the method: as §1
[5] = Initial plasma concentration in CD1 mouse at 1 mg/kg, iv; type: ADME, organism-based; design: dose 1 mg/kg, route intravenous; summary of the method: as §1
Mus musculus [6] = test: Dose normalized AUC in CD1 mouse at 1 mg/kg, iv; type: ADME, organism-based; design: dose 1 mg/kg, route intravenous; settings: in vivo; summary of the method: as §1
MCF7 [7] = test: Decrease in cyclin D1 level in human PMA-stimulated MCF7 cells at 100 uM pretreated for 2 hrs prior to PMA addition measured after 20 mins by immunoblot analysis; type: functional, cell-based
Summary of the method: (§2)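 MCF-7 cells pretreated with inhibitor or vehicle, then stimulated with PMA or treated with DMSO vehicle. Lysates analysed by immunoblotting for eEF2 phosphorylation and other RSK biomarkers. Inhibitor concentrations were 100 μM or 25 μM.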

[8] = target: T1, Ribosomal protein S6 kinase alpha-3; settings: MCF7, 100 uM; remark: listed apart in the source
[9] = Half life in CD1 mouse at 2.5 mg/kg, ip; type: ADME, organism-based; design: dose 2.5 mg/kg, route intraperitoneal; settings: in vivo; summary of the method: as §1
Mus musculus [10] = test: Dose normalized AUC in CD1 mouse at 2.5 mg/kg, ip; type: ADME, organism-based; design: dose 2.5 mg/kg, route intraperitoneal; settings: in vivo; summary of the method: as §1
[11] = target: T1, Ribosomal protein S6 kinase alpha-3; test: Inhibition of RSK2 in human MCF7 cells assessed as reduction of PMA-induced decrease in EF2 kinase phosphorylation at 25 uM pretreated for 24 hrs prior to PMA addition measured after 20 mins by immunoblot analysis; type: cell-based; summary of the method: as §2
MCF-10A = test: Inhibition of human MCF10A cell proliferation assessed as decrease in ATP content after 48 hrs by CellTiter-GloTM assay; type: cell-based
Summary of the method: (§3)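 Compounds added at time 0 to MCF-7 or MCF-10A cells at various concentrations, 25 μM or lower. Proliferation read as ATP content after 48 h of treatment, expressed as fold proliferation as a percentage of vehicle-treated cells. n = 3 in quadruplicate, SD, Student's t test.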

MCF7 [12] = test: Decrease in cyclin D1 level in human PMA-stimulated MCF7 cells at 25 uM pretreated for 24 hrs prior to PMA addition measured after 20 mins by immunoblot analysis; type: functional, cell-based; summary of the method: as §2
MCF7 [13] = test: Inhibition of human MCF7 cell proliferation assessed as decrease in ATP content at 25 uM after 48 hrs by CellTiter-GloTM assay relative to SL0101; type: functional; settings: MCF7, 48 h; summary of the method: as §3
[14] = target: T1, Ribosomal protein S6 kinase alpha-3; test: Inhibition of RSK2 in human PMA-stimulated MCF7 cells assessed as decrease in expression of 27kDa protein harboring (Lys/Arg)X(Lys/Arg)XX(pSer/pThr) motif at 25 uM pretreated for 24 hrs prior to PMA addition measured after 20 mins immunoblot analysis; type: cell-based; summary of the method: as §2
[15] = target: T1, Ribosomal protein S6 kinase alpha-3; test: Ratio of SL0101 IC50 to compound IC50 for recombinant RSK2 (unknown origin) expressed in baculovirus infected Sf9 cells by chemiluminescence analysis

`CC[C@@H]1O[C@@H](Oc2c(-c3ccc(O)cc3)oc3cc(O)cc(O)c3c2=O)[C@H](O)[C@H](O)[C@H]1O` showed a logP [1] of 1.64 and an IC50 [2] of 1.51 µM.
For `CCC[C@@H]1O[C@@H](Oc2c(-c3ccc(O)cc3)oc3cc(O)cc(O)c3c2=O)[C@H](OC(C)=O)[C@H](O)[C@H]1OC(C)=O`, the logP [1] was 3.39 and the IC50 [2] was 0.62 µM.
With `CC(=O)O[C@@H]1[C@@H](OC(C)=O)[C@@H](O)[C@H](Oc2c(-c3ccc(O)cc3)oc3cc(O)cc(O)c3c2=O)O[C@H]1C` the half-life [3] was 9 min, the inhibition [4] was “Active” and the Cmax (Plasma) was 1851 ng/mL. The C0 [5] was 291 ng/mL, the AUC/dose (Mus musculus [6]) was 38.7 ng·kg·h/mL/mg and the inhibition (MCF7 [7]) was “Active”. The logP [1] was 2.11, the inhibition [8] was “Active” and the half-life [9] was 24 min. It also gave an AUC/dose (Mus musculus [10]) of 1023 ng·kg·h/mL/mg.
Compound `CCC[C@@H]1O[C@@H](Oc2c(-c3ccc(O)cc3)oc3cc(O)cc(O)c3c2=O)[C@H](O)[C@H](O)[C@H]1O` has a logP [1] of 2.2.
In the case of `CCC[C@@H]1O[C@@H](Oc2c(-c3ccc(O)cc3)oc3cc(O)cc(O)c3c2=O)[C@H](O)[C@H](OC(C)=O)[C@H]1OC(C)=O`, the inhibition [11] is reported as “Active”, the Activity (MCF-10A) is reported as “Non-toxic” and the inhibition (MCF7 [12]) is reported as “Active”. For the same compound, the logP [1] was 3.17, the inhibition at 25 µM (MCF7 [13]) was 50% and the inhibition [14] was “Active”. The Ratio IC50 [15] was > 40.
In the case of `CC(C)C[C@@H]1O[C@@H](Oc2c(-c3ccc(O)cc3)oc3cc(O)cc(O)c3c2=O)[C@H](O)[C@H](O)[C@H]1O`, the logP [1] is reported as 2.41.
`CCC[C@@H]1O[C@@H](Oc2c(-c3ccc(O)cc3)oc3cc(O)cc(O)c3c2=O)[C@H](OC(C)=O)[C@H](OC(C)=O)[C@H]1OC(C)=O` gave a logP [1] of 3.87 and an IC50 [2] of 1.77 µM.
In the case of `CCC[C@@H]1O[C@@H](Oc2c(-c3ccc(O)cc3)oc3cc(O)cc(O)c3c2=O)[C@H](O)[C@H](O)[C@H]1OC(C)=O`, the logP [1] is reported as 2.9 and the IC50 [2] is reported as 1.5 µM.
